Measurements from ChEMBL document CHEMBL1629526, “4-[1-(Substituted aryl/alkyl carbonyl)-benzoimidazol-2-yl]-benzenesulfonic acids: synthesis, antimicrobial activity, QSAR studies, and antiviral evaluation” (Eur J Med Chem, 2010).
In brackets after ≈: the same amount, converted by molar mass.

How the values were obtained:
Influenza A virus [1] = assay: Antiviral activity against Influenza A H3N2 virus subtype infected in MDCK cells assessed as inhibition of virus induced cytopathicity after 2 to 4 days by MTS assay; assay type: functional, organism-based
Coxsackievirus B4 [2] = assay: Antiviral activity against coxsackievirus B4 infected in human HeLa cells assessed as inhibition of virus induced cytopathicity after 2 to 4 days by MTS assay; assay type: functional, organism-based; conditions: Enterovirus B
Vaccinia virus = assay: Antiviral activity against Vaccinia virus infected in HEL cells assessed as inhibition of virus induced cytopathicity after 2 to 4 days by MTS assay; assay type: functional, organism-based; conditions: Orthopoxvirus vaccinia
Candida albicans = assay: Antimicrobial activity against Candida albicans after 48 hrs by tube dilution method; assay type: functional
Influenza B virus [3] = assay: Antiviral activity against Influenza B virus infected in MDCK cells assessed as inhibition of virus induced cytopathicity after 2 to 4 days by MTS assay; assay type: functional, organism-based
HeLa = assay: Cytotoxicity against human HeLa cells assessed as cell viability by MTS assay; assay type: cell-based; conditions: hela
Method in brief: (§1)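 Uninfected cultures were run in parallel with the antiviral assays. Viability was read by colorimetric formazan MTS assay.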

Sindbis virus = assay: Antiviral activity against Sindbis virus infected in african green monkey Vero cells assessed as inhibition of virus induced cytopathicity after 2 to 4 days by MTS assay; assay type: functional, organism-based
Bacillus subtilis = assay: Antimicrobial activity against Bacillus subtilis after 24 hrs by tube dilution method; assay type: functional
Method in brief: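 Serial dilutions in double-strength nutrient broth (I.P.) with ciprofloxacin as reference, tube dilution, incubated 37 °C for 24 h. MIC is the lowest concentration that inhibited growth.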

Coxsackievirus B4 [4] = assay: Antiviral activity against Coxsackie virus B4 infected in african green monkey Vero cells assessed as inhibition of virus induced cytopathicity after 2 to 4 days by MTS assay; assay type: functional, organism-based; conditions: Enterovirus B
[5] = Cytotoxicity against human HeLa cells assessed as altered cell morphology; assay type: cell-based
Method in brief: (§2)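 Uninfected cell cultures run alongside the antiviral assays, exposed to serial compound dilutions and incubated at 37 °C for 2–4 days. Toxicity was scored microscopically and reported as the minimum cytotoxic concentration (MCC), the lowest concentration causing a detectable change in normal cell morphology.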

[6] = system: Vesicular stomatitis virus; assay: Antiviral activity against Vesicular stomatitis virus infected in human HeLa cells assessed as inhibition of virus induced cytopathicity after 2 to 4 days by MTS assay; assay type: functional, organism-based
MDCK = assay: Cytotoxicity against MDCK cells assessed as cell viability by MTS assay; assay type: cell-based, Canis lupus familiaris; conditions: dog, mdck; method in brief: as §1
[7] = system: Respiratory syncytial virus; assay: Antiviral activity against Respiratory syncytial virus infected in human HeLa cells assessed as inhibition of virus induced cytopathicity by visual scoring of CPE; assay type: functional, organism-based
Escherichia coli = assay: Antimicrobial activity against Escherichia coli after 24 hrs by tube dilution method; assay type: functional
[8] = system: Vesicular stomatitis virus; assay: Antiviral activity against Vesicular stomatitis virus infected in HEL cells assessed as inhibition of virus induced cytopathicity after 2 to 4 days by MTS assay; assay type: functional, organism-based
Influenza A virus [9] = assay: Antiviral activity against Influenza A H3N2 virus subtype infected in MDCK cells assessed as inhibition of virus induced cytopathicity by visual scoring of CPE; assay type: functional, organism-based
[10] = system: Mammalian orthoreovirus 1; assay: Antiviral activity against Reovirus 1 virus infected in african green monkey Vero cells assessed as inhibition of virus induced cytopathicity after 2 to 4 days by MTS assay; assay type: functional, organism-based; conditions: Mammalian orthoreovirus 1, Vero
Staphylococcus aureus = assay: Antimicrobial activity against Staphylococcus aureus after 24 hrs by tube dilution method; assay type: functional
Human respirovirus 3 = assay: Antiviral activity against parainfluenza-3 virus infected in african green monkey Vero cells assessed as inhibition of virus induced cytopathicity after 2 to 4 days by MTS assay; assay type: functional, organism-based; conditions: Human respirovirus 3, Vero
Human alphaherpesvirus 1 [11] = assay: Antiviral activity against Herpes simplex virus 1 KOS infected in HEL cells assessed as inhibition of virus induced cytopathicity after 2 to 4 days by MTS assay; assay type: functional, organism-based; conditions: Human alphaherpesvirus 1, KOS
Human alphaherpesvirus 2 = assay: Antiviral activity against Herpes simplex virus 2 G infected in HEL cells assessed as inhibition of virus induced cytopathicity after 2 to 4 days by MTS assay; assay type: functional, organism-based; conditions: Human alphaherpesvirus 2, strain G
[12] = Cytotoxicity against cat CRFK cells assessed as cell viability by MTS assay; assay type: cell-based, Felis catus; conditions: crfk; method in brief: as §1
Human alphaherpesvirus 1 [13] = assay: Antiviral activity against thymidine kinase deficient acyclovir-resistant Herpes simplex virus 1 KOS infected in HEL cells assessed as inhibition of virus induced cytopathicity after 2 to 4 days by MTS assay; assay type: functional, organism-based; conditions: Human alphaherpesvirus 1, KOS
[14] = Cytotoxicity against african green monkey Vero cells assessed as altered cell morphology; assay type: cell-based; conditions: chlorocebus sabaeus; method in brief: as §2
[15] = Cytotoxicity against MDCK cells assessed as altered cell morphology; assay type: cell-based, Canis lupus familiaris; conditions: dog; method in brief: as §2
Aspergillus niger = assay: Antimicrobial activity against Aspergillus niger after 7 days by tube dilution method; assay type: functional; conditions: 168 h
Feline coronavirus = assay: Antiviral activity against Feline coronavirus infected in cat CRFK cells assessed as inhibition of virus induced cytopathicity after 2 to 4 days by MTS assay; assay type: functional, organism-based; conditions: Alphacoronavirus 1, CRFK
[16] = system: Vesicular stomatitis virus; assay: Antiviral activity against Vesicular stomatitis virus infected in human HeLa cells assessed as inhibition of virus induced cytopathicity by visual scoring of CPE; assay type: functional, organism-based
Influenza B virus [17] = assay: Antiviral activity against Influenza B virus infected in MDCK cells assessed as inhibition of virus induced cytopathicity by visual scoring of CPE; assay type: functional, organism-based
[18] = Cytotoxicity against human HEL cells assessed as altered cell morphology; assay type: cell-based; method in brief: as §2
[19] = system: Respiratory syncytial virus; assay: Antiviral activity against Respiratory syncytial virus infected in human HeLa cells assessed as inhibition of virus induced cytopathicity after 2 to 4 days by MTS assay; assay type: functional, organism-based
Punta Toro virus = assay: Antiviral activity against Punta Toro virus infected in african green monkey Vero cells assessed as inhibition of virus induced cytopathicity after 2 to 4 days by MTS assay; assay type: functional, organism-based
Felid alphaherpesvirus 1 = assay: Antiviral activity against Feline herpesvirus 1 infected in cat CRFK cells assessed as inhibition of virus induced cytopathicity after 2 to 4 days by MTS assay; assay type: functional, organism-based; conditions: Felid alphaherpesvirus 1, CRFK
Coxsackievirus B4 [20] = assay: Antiviral activity against coxsackievirus B4 infected in human HeLa cells assessed as inhibition of virus induced cytopathicity by visual scoring of CPE; assay type: functional, organism-based; conditions: Enterovirus B

Structure (SMILES)	EC50 (Influenza A virus [1]) [µg/mL]	EC50 (Coxsackievirus B4 [2]) [µg/mL]	EC50 (Vaccinia virus) [µg/mL]	MFC (Candida albicans) [µg/mL]	EC50 (Influenza B virus [3]) [µg/mL]	CC50 (HeLa) [µg/mL]	EC50 (Sindbis virus) [µg/mL]	MBC (Bacillus subtilis) [µg/mL]	EC50 (Coxsackievirus B4 [4]) [µg/mL]	MCC [5] [µg/mL]	EC50 [6] [µg/mL]	CC50 (MDCK) [µg/mL]	EC50 [7] [µg/mL]	MBC (Escherichia coli) [µg/mL]	EC50 [8] [µg/mL]	EC50 (Influenza A virus [9]) [µg/mL]	EC50 [10] [µg/mL]	MBC (Staphylococcus aureus) [µg/mL]	EC50 (Human respirovirus 3) [µg/mL]	EC50 (Human alphaherpesvirus 1 [11]) [µg/mL]	other results
O=C(c1ccccc1)n1c(-c2ccc(S(=O)(=O)O)cc2)nc2ccccc21	> 100	> 100	> 100	50 (≈ 132 µM)	> 100	> 100	> 100	> 50	> 100	> 100	> 100	> 100	> 100	1.56 (≈ 4.12 µM)	> 100	> 100	> 100	12.5 (≈ 33 µM)	> 100	> 100	EC50 (Human alphaherpesvirus 2): > 100 µg/mL; CC50 [12]: > 100 µg/mL; EC50 (Human alphaherpesvirus 1 [13]): > 100 µg/mL; MCC [14]: > 100 µg/mL; MCC [15]: > 100 µg/mL; MFC (Aspergillus niger): > 50 µg/mL; EC50 (Feline coronavirus): > 100 µg/mL; EC50 [16]: > 100 µg/mL; EC50 (Influenza B virus [17]): > 100 µg/mL; MCC [18]: > 100 µg/mL; EC50 [19]: > 100 µg/mL; EC50 (Punta Toro virus): > 100 µg/mL; EC50 (Felid alphaherpesvirus 1): > 100 µg/mL; EC50 (Coxsackievirus B4 [20]): > 100 µg/mL
O=C(c1ccccc1Cl)n1c(-c2ccc(S(=O)(=O)O)cc2)nc2ccccc21	> 100	> 100	> 100	> 50	> 100	> 100	> 100	> 50	> 100	> 100	> 100	> 100	> 100	1.56 (≈ 3.78 µM)	> 100	> 100	> 100	25 (≈ 60.6 µM)	> 100	> 100	EC50 (Human alphaherpesvirus 2): > 100 µg/mL; CC50 [12]: > 100 µg/mL; EC50 (Human alphaherpesvirus 1 [13]): > 100 µg/mL; MCC [14]: > 100 µg/mL; MCC [15]: > 100 µg/mL; MFC (Aspergillus niger): > 50 µg/mL; EC50 (Feline coronavirus): > 100 µg/mL; EC50 [16]: > 100 µg/mL; EC50 (Influenza B virus [17]): > 100 µg/mL; MCC [18]: > 100 µg/mL; EC50 [19]: > 100 µg/mL; EC50 (Punta Toro virus): > 100 µg/mL; EC50 (Felid alphaherpesvirus 1): > 100 µg/mL; EC50 (Coxsackievirus B4 [20]): > 100 µg/mL
